Data set [1] concerns Staphylococcus aureus. The data set can be described thus: Inhibition of cell wall biosynthesis in methicillin-sensitive Staphylococcus aureus by [14C]-N-acetylglucosamine incorporation assay. It is filed as functional, organism-based.
Another data set has as its system Streptococcus pneumoniae. The data set can be described thus: Antimicrobial activity against wild-type Streptococcus pneumoniae 548 by broth microdilution method. It is filed as functional. An outline of the steps:
(§1)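 Broth microdilution following CLSI guidelines. Values under 12.5 μM are averages of three or more replicates.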
A general note: Broth dilution looks for growth in wells or tubes with falling amounts of substance.

Data set [2] is described as follows: Cmax in Wistar Hannover rat at 500 mg/kg, po dosed once daily for 14 days measured on day 14. In kind it is ADME, organism-based. Further details: dose 500 mg/kg, route oral. Particulars: in vivo. In a few lines: (§2)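 Wistar Hannover rats, 2 males and 2 females per dose, dosed orally once daily for 14 days at 250, 500 or 750 mg/kg/day. Vehicle was 0.2 M meglumine/20% hydroxypropyl-β-cyclodextrin. Blood was sampled on day 14 and exposure measured in blood. Animals were killed after sampling without necropsy.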

In data set [3] the test system is Staphylococcus aureus. In words: Antimicrobial activity against wild-type Staphylococcus aureus 516 by broth microdilution method. It is filed as functional. An outline of the steps: as §1
Data set [4] in a line: AUC in Wistar Hannover rat at 500 mg/kg, po dosed once daily for 14 days measured on day 14. It is filed as ADME, organism-based. On the set-up: dose 500 mg/kg, route oral. The settings on record: plasma. An outline of the steps: as §2
In data set [5] the test system is Staphylococcus aureus. In words: Antimicrobial activity against Staphylococcus aureus 2375 harboring GyrA S84L mutant, GyrB R144A mutant and ParC S80Y/E84G/V693M mutant and ParE N141S mutant by broth microdilution method. It is filed as functional.
The nature of data set [6]: Clearance in mouse at 3 mg/kg, iv or at 10 mg/kg, po by LC-MS/MS method. Particulars: in vivo. It is filed as ADME, organism-based. In a few lines:
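Male mice (CD-1) or male Wistar Hannover rats, three per experiment, given a 15 min iv infusion at 3 mg/kg or oral dosing at 10 mg/kg. Vehicle was DMA:TEG:saline 40/40/20 for mice and meglumine/cyclodextrin for rats. Serial jugular blood was taken over 0–24 h, plasma analysed by LC-MS/MS, and a noncompartmental analysis used. Mean values are given.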

Data set [7] has as its system Rattus norvegicus. In words: fCmax in Wistar Hannover rat at 500 mg/kg, po dosed once daily for 14 days measured on day 14. In kind it is ADME, organism-based. Further details: dose 500 mg/kg, route oral. Particulars: in vivo, 336 h.
Data set [8] concerns Rattus norvegicus. The data set can be described thus: Toxicity in Wistar Hannover rat at 250 to 500 mg/kg, po administered once daily for 14 days. In kind it is organism-based. On the set-up: dose 250-500 mg/kg, route oral. The settings on record: in vivo, 336 h. An outline of the steps:
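Repeat-dose oral study in Wistar Hannover rats, three males and three females per group, dosed once daily for 14 days at 0, 250, 500 or 750 mg/kg/day and necropsied on day 15. Endpoints were clinical signs, body weight, food intake, temperature, hematology, plasma chemistry, toxicokinetics, and gross and microscopic pathology.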

For data set [9], the system named is Staphylococcus aureus. The data set can be described thus: Antimicrobial activity against methicillin-sensitive Staphylococcus aureus by broth microdilution method. It is filed as functional. In a few lines:
as §1

In data set [10] the target is DNA topoisomerase 2-alpha (Homo sapiens, UniProt P11388). In words: Inhibition of human topoisomerase 2alpha.
Sequence of DNA topoisomerase 2-alpha (P11388 whole entry): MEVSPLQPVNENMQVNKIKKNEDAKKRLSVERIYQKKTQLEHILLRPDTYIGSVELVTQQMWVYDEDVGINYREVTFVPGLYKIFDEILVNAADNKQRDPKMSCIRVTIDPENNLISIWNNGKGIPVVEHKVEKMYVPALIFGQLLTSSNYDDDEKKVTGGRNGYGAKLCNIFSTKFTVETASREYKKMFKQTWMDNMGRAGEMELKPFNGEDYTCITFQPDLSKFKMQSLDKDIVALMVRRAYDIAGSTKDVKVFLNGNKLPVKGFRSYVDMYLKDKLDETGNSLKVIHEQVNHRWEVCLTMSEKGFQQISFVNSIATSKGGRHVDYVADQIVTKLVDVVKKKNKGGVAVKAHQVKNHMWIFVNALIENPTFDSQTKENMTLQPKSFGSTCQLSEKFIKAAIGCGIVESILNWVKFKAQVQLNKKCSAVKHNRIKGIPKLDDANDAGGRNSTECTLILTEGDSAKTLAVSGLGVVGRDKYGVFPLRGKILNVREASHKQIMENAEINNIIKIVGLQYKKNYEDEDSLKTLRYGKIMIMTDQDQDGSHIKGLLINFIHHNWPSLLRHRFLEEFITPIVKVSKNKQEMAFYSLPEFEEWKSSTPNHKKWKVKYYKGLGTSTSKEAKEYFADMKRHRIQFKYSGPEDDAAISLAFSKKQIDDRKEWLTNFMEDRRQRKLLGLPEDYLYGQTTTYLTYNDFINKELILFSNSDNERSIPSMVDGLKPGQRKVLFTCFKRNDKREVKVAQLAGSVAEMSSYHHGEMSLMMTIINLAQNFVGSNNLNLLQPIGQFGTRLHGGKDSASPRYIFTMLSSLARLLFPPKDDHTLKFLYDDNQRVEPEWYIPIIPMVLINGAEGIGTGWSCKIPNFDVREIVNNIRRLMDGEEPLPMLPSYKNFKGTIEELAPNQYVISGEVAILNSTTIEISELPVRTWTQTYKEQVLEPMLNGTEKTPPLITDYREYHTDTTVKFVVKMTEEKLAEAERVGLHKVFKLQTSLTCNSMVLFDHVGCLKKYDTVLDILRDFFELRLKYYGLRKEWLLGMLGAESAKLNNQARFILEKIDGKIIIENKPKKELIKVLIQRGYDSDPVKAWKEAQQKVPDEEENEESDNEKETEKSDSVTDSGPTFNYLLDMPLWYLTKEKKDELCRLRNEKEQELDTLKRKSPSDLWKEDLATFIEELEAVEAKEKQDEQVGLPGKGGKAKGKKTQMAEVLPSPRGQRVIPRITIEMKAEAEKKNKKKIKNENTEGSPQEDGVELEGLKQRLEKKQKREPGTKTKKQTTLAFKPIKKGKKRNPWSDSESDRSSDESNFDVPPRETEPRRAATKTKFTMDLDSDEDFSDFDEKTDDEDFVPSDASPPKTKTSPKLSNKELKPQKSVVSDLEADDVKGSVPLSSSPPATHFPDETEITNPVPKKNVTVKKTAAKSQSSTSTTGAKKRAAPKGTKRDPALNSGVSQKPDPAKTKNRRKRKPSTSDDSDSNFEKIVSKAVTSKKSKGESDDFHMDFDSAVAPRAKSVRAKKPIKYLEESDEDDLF
Data set [11] can be described thus: Solubility of the compound. It is filed as physicochemical.
In data set [12] the test system is Staphylococcus aureus. In words: Antimicrobial activity against methicillin-sensitive Staphylococcus aureus ARC516 infected in immunocompetant mouse assessed as reduction in CFU at free AUC of 13 ug.hr/mL compound administered as single ip dose starting 2 hrs after infection relative to untreated control. It is filed as functional. An outline of the steps: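 CD-1 mouse thighs were infected with mid-log S. aureus ARC516 at a target inoculum of 5 × 10⁵ CFU. Groups of five received IP compound in DMA:TEG:saline 40/40/20%, starting 2 h post-infection; a vehicle group served as control. Mice were killed 24 h after treatment start, and thigh homogenates were plated on tryptic soy agar (37 °C, overnight) for CFU/g. Free exposure was corrected for mouse plasma protein binding.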

In data set [13] the test system is Staphylococcus aureus. In words: Antimicrobial activity against methicillin-sensitive Staphylococcus aureus by broth microdilution method in presence of 50% human serum. In kind it is functional. An outline of the steps:
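CLSI broth microdilution against methicillin-sensitive S. aureus, run with 50% human serum added to the medium to reflect plasma protein binding. Values under 12.5 μM are averages of three or more replicates.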

In brackets after ≈: the same amount, converted by molar mass.

Consider `Cc1noc2c(F)c3c(cc12)CC1(C(=O)NC(=O)NC1=O)[C@H]1[C@H](C)O[C@H](C)CN31`, for which the IC50 with Staphylococcus aureus [1] was found to be 8 µg/mL (≈ 19.9 µM); in data set [10], 50 µM. In addition, the MIC stood at 4 µg/mL (≈ 9.94 µM) against Streptococcus pneumoniae; 0.5 µg/mL (≈ 1.24 µM) against Staphylococcus aureus [3]; 0.5 µg/mL (≈ 1.24 µM) in the data set on Staphylococcus aureus [5]; 1 µM (≈ 0.402 µg/mL) in the data set with Staphylococcus aureus [9]; 3.1 µM in the data set on Staphylococcus aureus [13]. This molecule displayed a Cmax in data set [2] of 440 µM. Also, in data set [4], the AUC at 336 h is 4400 µM·h. The clearance in data set [6] amounted to 38 mL/min/kg. In the data set with Rattus norvegicus [7], this molecule registered a fCmax of 70 µmol/L. Moreover, the Activity entry in the data set with Rattus norvegicus [8] is reported as “Non-toxic”. In [11], this molecule had a solubility above 1000 µM. For the same molecule, the “fold change (FC)” value with Staphylococcus aureus [12] is 3.

As a reminder, the IC50 is the concentration needed to halve the response being measured. A higher IC50 goes with weaker potency in that assay. Usually MIC stands for the lowest concentration that inhibits growth of the organism. One may read the Cmax as the highest concentration seen after dosing. One may read the AUC as the area under the concentration-time curve, a measure of exposure. A word on the solubility: it is the concentration that dissolves in the medium under given conditions.
